Measurements: ChEMBL document CHEMBL3992530, “Polar aromatic periphery increases agonist potency of spirocyclic free fatty acid receptor (GPR40) agonists inspired by LY2881835” (Eur J Med Chem, 2017)
pEC50: −log10 of the molar value.

Tests used:
[1] = molecular target: T1, Free fatty acid receptor 1 (Homo sapiens, UniProt O14842); test: Agonist activity at human GPR40 expressed in CHO cells assessed as increase in intracellular calcium flux by Fluo-8 dye based FLIPR assay; type: functional, cell-based
How it was run: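 Stable CHO-GPR40 line (human receptor), seeded at 12,500 cells/well 24 h before assay. Cells were loaded 1 h with Fluo-8 calcium dye and read on FLIPR Tetra. Agonist response was taken as the maximum fluorescence change over baseline. Dose-response testing gave EC50 from fitted concentration-response curves, with GW9508 run alongside as positive control.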

[2] = molecular target: T1, Free fatty acid receptor 1; test: Agonist activity at human GPR40 expressed in CHO cells assessed as increase in intracellular calcium flux at 5 uM by Fluo-8 dye based FLIPR assay relative to GW9508; type: functional, cell-based
[3] = Half life in Balb/c mouse liver microsomes at 2 uM in presence of NADPH by HPLC-MS analysis; type: ADME, microsome
How it was run: (§1)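 Microsomes from pooled (50) perfused livers of male BALB/c mice, 0.42 mg protein/mL, in 100 mM K-phosphate pH 7.4 with MgCl2 3.3 mM, NADPH 3 mM, G6P 5.3 mM and G6PDH 0.67 U/ml. Compound was 2 μM (1.6% solvent) at 37°C, sampled at five points over 40 min in duplicate. Reactions were quenched with acetonitrile and analysed by HPLC-MS/MS. kel came from ln(AUC) vs time, T1/2 = 0.693/kel, and CLint was scaled per mg microsomes.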

[4] = Intrinsic clearance in Balb/c mouse liver microsomes at 2 uM in presence of NADPH by HPLC-MS analysis; type: ADME, microsome; how it was run: as §1
[5] = molecular target: T2, Free fatty acid receptor 3 (Homo sapiens, UniProt O14843); test: Agonist activity at human FFA3 receptor expressed in CHO cells assessed as increase in intracellular calcium flux by Fluo-8 dye based FLIPR assay; type: functional, cell-based
T2 sequence (O14843 whole entry): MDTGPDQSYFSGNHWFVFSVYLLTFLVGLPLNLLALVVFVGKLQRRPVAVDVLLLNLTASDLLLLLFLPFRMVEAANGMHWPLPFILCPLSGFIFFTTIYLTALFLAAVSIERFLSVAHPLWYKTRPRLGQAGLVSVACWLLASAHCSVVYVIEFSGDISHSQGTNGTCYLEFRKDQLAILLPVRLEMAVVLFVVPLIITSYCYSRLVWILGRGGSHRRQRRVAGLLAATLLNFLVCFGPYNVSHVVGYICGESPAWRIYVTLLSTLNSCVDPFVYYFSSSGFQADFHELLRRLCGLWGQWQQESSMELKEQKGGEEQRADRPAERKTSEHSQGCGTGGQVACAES
How it was run: (§2)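 Separate CHO lines stably expressing GPR41, GPR43 or GPR120 (from ECACC) were used for specificity screening in the same format as the FFA1 assay. Cells were plated at 12,500/well 24 h ahead, loaded 1 h with Fluo-8 calcium dye, and read on a FLIPR Tetra. Response was taken as the maximum fluorescence change over baseline.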

[6] = molecular target: T3, Free fatty acid receptor 2 (Homo sapiens, UniProt O15552); test: Agonist activity at human FFA2 receptor expressed in CHO cells assessed as increase in intracellular calcium flux by Fluo-8 dye based FLIPR assay; type: functional, cell-based; how it was run: as §2
T3 sequence (O15552 whole entry): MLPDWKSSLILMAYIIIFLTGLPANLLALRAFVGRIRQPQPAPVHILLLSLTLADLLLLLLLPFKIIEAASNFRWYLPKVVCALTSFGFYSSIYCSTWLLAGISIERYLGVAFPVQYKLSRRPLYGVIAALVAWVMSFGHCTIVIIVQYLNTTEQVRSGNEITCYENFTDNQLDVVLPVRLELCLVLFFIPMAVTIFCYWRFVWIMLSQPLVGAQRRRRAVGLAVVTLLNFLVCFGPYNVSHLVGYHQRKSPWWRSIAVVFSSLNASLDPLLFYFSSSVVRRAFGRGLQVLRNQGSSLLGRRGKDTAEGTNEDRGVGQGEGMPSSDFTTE

[7] = molecular target: T4, Free fatty acid receptor 4 (Homo sapiens, UniProt Q5NUL3); test: Agonist activity at human GPR120 expressed in CHO cells assessed as increase in intracellular calcium flux by Fluo-8 dye based FLIPR assay; type: functional, cell-based; how it was run: as §2
T4 sequence (Q5NUL3 whole entry): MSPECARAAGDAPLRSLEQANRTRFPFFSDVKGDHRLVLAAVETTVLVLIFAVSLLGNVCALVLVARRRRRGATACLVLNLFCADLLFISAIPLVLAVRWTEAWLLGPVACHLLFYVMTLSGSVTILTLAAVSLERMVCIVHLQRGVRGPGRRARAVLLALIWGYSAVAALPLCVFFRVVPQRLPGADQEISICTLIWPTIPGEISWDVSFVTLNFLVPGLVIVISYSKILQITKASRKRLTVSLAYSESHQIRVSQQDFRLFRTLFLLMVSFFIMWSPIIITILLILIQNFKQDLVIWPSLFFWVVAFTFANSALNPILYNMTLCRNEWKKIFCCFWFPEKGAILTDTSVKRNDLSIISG

[8] = Apparent permeability from apical to basolateral direction in human Caco2 cells at 10 uM after 2 hrs by HPLC-MS analysis; type: ADME, cell-based; settings: Caco-2
How it was run: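 Caco-2 cells were grown to 70–80% confluence, then seeded at 1x10⁵ cells/well on 24-well semipermeable inserts and washed twice with PBS. Compound was 10 μM in HBSS with 5,6 mM glucose and 10 mM HEPES, pH 7.4, applied apically in duplicate for 2 h at 37 °C. Receiver concentrations were measured by HPLC-MS, and Papp was computed from acceptor volume, insert area, time and acceptor/initial donor concentration.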

[9] = Kinetic aqueous solubility of the compound in PBS buffer […] at pH 7.4 by UV-Visible spectrophotometric analysis; type: physicochemical; settings: read-out: Kinetic_solubility
How it was run: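 Kinetic solubility: a 40 mM DMSO stock was diluted to a nominal 800 μM in duplicate in PBS (138 mM NaCl, 2.7 mM KCl, 10 mM K-phosphate, pH 7.4, 2% final DMSO). Samples were shaken 2 h at 25°C and then filtered. Filtrates were diluted 2-fold in methanol and quantified by UV scan (200-550 nm) against 0, 200 and 400 μM calibrants in 50% methanol/PBS. Values average n = 4.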

T1 sequence (O14842 whole entry): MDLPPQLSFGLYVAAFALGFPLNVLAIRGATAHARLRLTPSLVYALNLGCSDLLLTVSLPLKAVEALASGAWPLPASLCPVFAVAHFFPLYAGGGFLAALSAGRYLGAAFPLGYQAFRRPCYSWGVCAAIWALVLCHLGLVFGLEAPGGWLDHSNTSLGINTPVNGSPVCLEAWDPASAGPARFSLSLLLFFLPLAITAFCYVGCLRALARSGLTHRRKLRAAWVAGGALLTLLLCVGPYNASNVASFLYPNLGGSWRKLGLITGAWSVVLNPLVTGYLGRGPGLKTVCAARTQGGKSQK

SMILES	pEC50 [1]	%max [2] [%]	also measured
Cc1nccnc1OCCC1CCOC2(CCN(Cc3ccc(COc4ccc(CCC(=O)O)cc4)cc3)CC2)C1 (stereo not given)	5.90	105	
O=C(O)CCc1ccc(OCc2ccc(CN3CCC4(CC3)CC(CCOc3ncccn3)CCO4)cc2)cc1 (stereo not given)	5.41	54.5	
Cc1cccc(OCCC2CCOC3(CCN(Cc4ccc(COc5ccc(CCC(=O)O)cc5)cc4)CC3)C2)n1.Cl.Cl (stereo not given)	6.59	100	half-life at 2 µM [3]: 22.9 min; CL int at 2 µM [4]: 72.8 µL/min/mg; pEC50 [5]: < 5.00; pEC50 [6]: < 5.00; pEC50 [7]: < 5.00; Papp A→B at 2 h, 10 µM [8]: 7.3 ×10⁻⁶ cm/s; solubility kinetic [9]: 228 µM
O=C(O)CCc1ccc(OCc2ccc(CN3CCC4(CC3)CC(Oc3ccccn3)CCO4)cc2)cc1 (stereo not given)	6.05		
O=C(O)CCc1ccc(OCc2ccc(CN3CCC4(CC3)CC(CCOc3ccncc3)CCO4)cc2)cc1 (stereo not given)	5.21	48.5	
O=C(O)CCc1ccc(OCc2ccc(CN3CCC4(CC3)CC(CCOc3ccc(C(F)(F)F)cn3)CCO4)cc2)cc1 (stereo not given)	4.47	79.2	
O=C(O)CCc1ccc(OCc2ccc(CN3CCC4(CC3)CC(CCOc3cccnc3)CCO4)cc2)cc1 (stereo not given)	5.59	61.7	
O=C(O)CCc1ccc(OCc2ccc(CN3CCC4(CC3)CC(CCOc3ccc5ccccc5n3)CCO4)cc2)cc1 (stereo not given)	5.63	83.4	
O=C(O)CCc1ccc(OCc2ccc(CN3CCC4(CC3)CC(CCOc3cnccn3)CCO4)cc2)cc1 (stereo not given)	5.83	83.5	
O=C(O)CCc1ccc(OCc2ccc(CN3CCC4(CC3)CC(CCOc3nc(C5CC5)nc5c3CCC5)CCO4)cc2)cc1 (stereo not given)	5.92	60.5	
Cc1ccnc(OCCC2CCOC3(CCN(Cc4ccc(COc5ccc(CCC(=O)O)cc5)cc4)CC3)C2)c1 (stereo not given)	5.95	110	
Cc1cnc(C)c(OCCC2CCOC3(CCN(Cc4ccc(COc5ccc(CCC(=O)O)cc5)cc4)CC3)C2)n1 (stereo not given)	5.94	80.2	
O=C(O)CCc1ccc(OCc2ccc(CN3CCC4(CC3)CC(CCOc3ccc(F)cc3)CCO4)cc2)cc1 (stereo not given)	5.69	55	
O=C(O)CCc1ccc(OCc2ccc(CN3CCC4(CCCCO4)CC3)cc2)cc1	< 4.70		
O=C(O)CCc1ccc(OCc2ccc(CN3CCC4(CC3)CC(CCOc3ncnc5c3CCC5)CCO4)cc2)cc1 (stereo not given)	5.90	78.4	
